Converted amounts (≈) assume the structure as drawn.
Legend:
Staphylococcus aureus [1] = assay: Antibacterial activity against methicillin-resistant Staphylococcus aureus isolate 1 after 24 hrs by macrodilution broth method; type: functional; details: isolate 1, 24 h
Outline: (§1)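 CLSI tube macrodilution broth method, with MIC as the read-out. Test strains were S. aureus ATCC 25923 and two clinical MRSA isolates. Cultures of about 10⁸ CFU/ml in Mueller–Hinton medium and phosphonamidate (2 mM stock in ddH₂O) were added in sequence to a vancomycin dilution series from 128 down to 0.125. Tubes were incubated for 24 h at 37 °C.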

[2] = Partial competitive inhibition of VanX
Staphylococcus aureus [3] = assay: Antibacterial activity against Staphylococcus aureus ATCC 25923 after 24 hrs by macrodilution broth method; type: functional; details: ATCC 25923, 24 h; outline: as §1
Staphylococcus aureus [4] = assay: Antibacterial activity against methicillin-resistant Staphylococcus isolate 2 after 24 hrs by macrodilution broth method; type: functional; details: isolate 2, 24 h; outline: as §1
[5] = Inhibition of VanX using D-Ala-D-Ala as substrate preincubated for 30 mins before substrate addition measured after 150 secs by UV-Vis spectrometry
Outline: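 The enzyme was recombinant VanX, expressed as an MBP fusion in E. coli BL21(DE3) at 30 °C with 1 mM IPTG induction for 75 min. It was purified on amylose resin, eluted with 20 mM Tris pH 7.6, 10 mM maltose and 200 mM NaCl. Thrombin then cleaved off the MBP, followed by a Q-Sepharose step. IC₅₀ was determined by a previously reported method.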

Staphylococcus aureus [6] = assay: Antibacterial activity against Staphylococcus aureus ATCC 25923 after 24 hrs by macrodilution broth method relative to untreated control; type: functional

Compound | MIC (Staphylococcus aureus [1]) [µg/mL] | Ki [2] [µM] | MIC (Staphylococcus aureus [3]) [µg/mL] | MIC (Staphylococcus aureus [4]) [µg/mL] | IC50 [5] [µM] | fold change (FC) (Staphylococcus aureus [6])
C[C@H](N)P(=O)(O)N[C@H](C)C(=O)O | 1 (≈ 5.1 µM) | 36 | 2 (≈ 10.2 µM) | 2 (≈ 10.2 µM) | 700 | 
CC(C)C[C@@H](NP(=O)(O)[C@H](C)N)C(=O)O | 1 (≈ 4.2 µM) |  | 2 (≈ 8.4 µM) | 2 (≈ 8.4 µM) | 2820 | 
CC(C)[C@@H](NP(=O)(O)[C@H](C)N)C(=O)O | 1 (≈ 4.46 µM) |  | 2 (≈ 8.92 µM) | 2 (≈ 8.92 µM) | 1120 | 
C[C@H](N)P(=O)(O)N[C@H](Cc1ccccc1)C(=O)O | 1 (≈ 3.67 µM) |  | 2 (≈ 7.35 µM) | 2 (≈ 7.35 µM) | 4130 | 
C[C@H](N)P(=O)(O)NCC(=O)O | 1 (≈ 5.49 µM) |  | 0.25 (≈ 1.37 µM) | 1 (≈ 5.49 µM) | 390 | 8

Reference: ChEMBL document CHEMBL1921719, “Synthesis and activity study of phosphonamidate dipeptides as potential inhibitors of VanX” (Bioorg Med Chem Lett, 2011)
